Screening data (PubChem BioAssay)
M1 antag: M1 muscarinic receptor (rat) antagonism. P08482. CHO-M1 cells, Fluo-4 calcium, ACh EC80 antagonist mode; active compounds read low. B-score at 10 µM. actives 3.4% (n = 64,000). AID 628;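 active means calcium fluorescence response, raw or row-and-column corrected B-score, differing from the plate sample mean either way at a set confidence level, mostly lower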
S1P1 ag pot: S1P1 (human) agonism or agonism potentiation; P21453; S1P1 CRE-bla cells, forskolin, beta-lactamase FRET, potentiator mode; S1P1 agonist co-added at EC20, 2 nM; 100% = saturating reference agonist, 0% = basal; activation, % at 9.5 µM; actives 0.57% (n = 56,000);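 active means activation above a cutoff set at the mean activation of all tested compounds plus 3 SD, cut at about 54% in these data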;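 further: forskolin at 4 µM as EC80 and the EC20 agonist is SEW2871; 100% = SEW2871 at its EC100 plus forskolin at EC80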
M1 ag: activates the M1 muscarinic receptor; actives 3% (n = 64,000); AID 626; CHO-M1 cells, Fluo-4 calcium fluorescence, agonist mode; active compounds read high; B-score at 10 µM;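 active means fluorescence rise, raw or as B-score row- and column-corrected plate score, outside the 99.7% band of its plate's samples, either direction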
S1P3 ag: activates the human S1P3 receptor; actives 0.1% (n = 60,000); AID 373; S1P3 NFAT-BLA reporter cells, agonism, FRET ratio; relative to 1 µM S1P, basal subtracted; Q99500; activation, % at 4.5 µM;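 active means activation above the screen-wide mean plus 3 SD, cut at about 4.5% in these data, passing the limit was not always enough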
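Assay system: stable CHO line with human S1P3, Gα16, NFAT-BLA reporter; Detection: FRET β-lactamase substrate fluorescence, excitation 405 nm, 460/535 nm emission ratio, background-subtracted; Read-out: percent activation versus median 1 µM S1P response, basal-subtracted, per plate; Incubation: cells plated overnight, compound 4 h 37 °C, substrate 2 h RT.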
TNAP act mid DEA: activators of human TNAP at intermediate phosphate acceptor | 64,000 tested, under 10 active | AID 813 | purified TNAP, CDP-star luminescence, 100 mM DEA, 30 min; active compounds read high; scale: 0 levamisole-inhibited, 1 vehicle-only enzyme | activation factor at 20 µM;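 active means activation factor of at least 2 at 20 µM, relative to controls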
D1 allo mod: allosteric modulators of human D1 dopamine receptor | HEK293 D1, CRE-luciferase, dopamine EC30 potentiation; actives deviate in either direction | B-score at 10 µM | actives 5.9% (n = 58,000) | AID 641;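 active means luminescence count or its row- and column-corrected plate score outside the 99.7% band of the plate's sample wells, on either side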
Target sequence (P21728 whole entry, looked up): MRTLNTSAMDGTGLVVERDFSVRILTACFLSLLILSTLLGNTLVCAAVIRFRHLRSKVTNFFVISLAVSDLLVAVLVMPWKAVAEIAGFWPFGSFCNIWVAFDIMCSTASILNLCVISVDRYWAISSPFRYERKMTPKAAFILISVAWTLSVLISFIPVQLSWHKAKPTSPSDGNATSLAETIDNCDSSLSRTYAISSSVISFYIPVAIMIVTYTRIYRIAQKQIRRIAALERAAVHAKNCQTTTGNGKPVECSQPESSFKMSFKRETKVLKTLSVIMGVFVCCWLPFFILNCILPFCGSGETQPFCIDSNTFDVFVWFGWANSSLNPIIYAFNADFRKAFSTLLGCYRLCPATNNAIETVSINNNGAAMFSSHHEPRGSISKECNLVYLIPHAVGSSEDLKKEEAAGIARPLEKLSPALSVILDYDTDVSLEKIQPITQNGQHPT
M1 ag confirm: confirmation of rat M1 muscarinic receptor agonists. shares compounds with M1 ag. CHO-M1 cells, Fluo-4 calcium fluorescence, agonist mode; actives lie on both sides. fluorescence change (max-min) at 10 µM. actives 19% (n = 1,700);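 active means fluorescence change differs from the solvent-only DMSO control mean at a set confidence level in both duplicate runs; inconclusive means differs from solvent-only control mean in just one of two runs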;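 further: an EC20 dose of acetylcholine follows compound addition during the same imaging run; raw fluorescence intensity difference in instrument units with no normalization to controls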
M4 ag counter: counter-screen for M1 agonists: activity at rat M4 receptor. shares compounds with M1 ag. CHO M4/Gqi5 cells, Fluo-4 calcium fluorescence, agonist mode; actives lie on both sides. fluorescence change (max-min) at 10 µM. actives 9% (n = 1,700). AID 1741;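 active means fluorescence change differing from the plate's solvent-only control wells at 99.7% confidence in both duplicates, whether higher or lower; inconclusive means differs from solvent controls in only one of two duplicates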
* = called active by the depositor; ? = inconclusive; · = not tested or not shown. This is a sample that favours compounds with a hit; in the whole collection about 11% have one here.

SMILES	M1 antag	S1P1 ag pot	M1 ag	S1P3 ag	TNAP act mid DEA	D1 allo mod	M1 ag confirm	M4 ag counter
Cc1ccc(S(=O)(=O)N2CCN(Cc3cc(C(C)C)ccc3O)CC2)cc1	-0.45	-13	-0.77	0	0.9	-0.3	·	·
CCCC(OC(=O)CC1Sc2ccccc2NC1=O)C(=O)NCc1ccco1 (stereo not given)	1.2	·	2.5*	·	0.9	·	-19	-31
CC(C)NC(=O)c1cc(=O)n(C)c(=O)n1C	·	-3	·	0	1	0.083	·	·
COC(=O)c1ccccc1NC(=O)Cn1cnc2cc(C)c(C)cc21	-0.43	5	-2.8*	-1	0.9	-1.5	-3.3	-26
c1ccc(-c2csc(Nc3cccnc3)n2)nc1	-0.023	-26	0.015	-1	1	0.58	·	·
CCOC(=O)N1CCC(n2c(SCC(=O)NCc3ccccc3)nc3ccccc3c2=O)CC1	-1	·	3.6*	·	0.9	·	-6.3	-11
Cc1cccc(-n2c(SCc3cc(=O)n4ccsc4n3)nc3ccccc32)c1	0.05	-82	-0.35	0	0.8	3.3	·	·
c1ccc(N2CCN(c3cnccn3)CC2)nc1	-0.52	·	-0.16	·	1	·	·	·
S=C(NCC1CCCO1)n1nnc2ccccc21 (stereo not given)	0.35	-2	-0.25	-1	0.9	-0.74	·	·
CCOC(=O)N1CCN(CC(O)COc2ccccc2C(C)C)CC1 (stereo not given)	-1	-9	13*	-2	1	-1.8	65*	-6.6
Cc1cc(NC(=O)CSc2nnc(-c3ccoc3C)o2)no1	0.39	-5	-3.7*	0	1	1.3	?	-54
Cn1c(=O)[nH]c2cc(Cl)cnc21	0.057	6	9.1*	-3	0.5	·	34	-5.4
CN(C)P(=NC(=O)COc1ccc(Cl)cc1Cl)(N(C)C)N(C)C	-0.51	6	0.62	0	0.9	-0.62	·	·
Cn1c(Cc2csc(N)n2)nnc1SCC(=O)NCc1ccccc1	1.1	-15	-0.23	0	0.9	0.032	·	·
Cc1cccc(C)c1NS(=O)(=O)c1ccc(F)cc1	0.035	-14	-0.57	-1	0.9	0.43	·	·
COCC(C)NC(=O)NC1(C(F)(F)F)Oc2ccc(Cl)cc2O1 (stereo not given)	0	·	6.4*	·	1	-0.14	?	-47
CCN(C1CCCCC1)S(=O)(=O)c1ccc(S(=O)(=O)NCc2ccncc2)cc1	-2.2*	88*	3.7*	-2	0.9	-1.3	11	-28
CCC(Sc1nc(C)cc(=O)[nH]1)C(=O)Nc1nc2c(s1)CCCC2 (stereo not given)	0.059	13	-0.17	-2	1	0.031	·	·
Cc1cc(C(=O)CSc2nc3ccccc3c(=O)n2C)c(C)n1Cc1ccc2c(c1)OCO2	-0.28	62*	5.7*	0	1	-2.9	-19	-1.2
N#CNC1=NCN(Cc2ccccc2)CN1	-0.56	-5	0.86	0	0.9	1	·	·
OCCCc1nc2n(n1)C(c1ccccc1Cl)C=C(c1cccs1)N2 (stereo not given)	0.36	23	33*	-1	0.7	0.0074	206*	197*
O=C(CSc1ccc2nnc(-c3ccccn3)n2n1)NCc1ccco1	0.28	-4	0.15	0	0.9	0.064	·	·
O=C(Nc1cccc(-c2nc3cccnc3s2)c1)c1ccco1	-1.5	-11	6*	0	·	-2.1	?	-50
Cc1cc(-n2c(C)cc(C(=O)COc3ccc4ccc(=O)oc4c3)c2C)no1	-0.25	16	6.2*	-1	0.9	-1	?	-40
CCOC(=O)C1CCCN(c2nc(C)nc3c2oc2ccccc23)C1 (stereo not given)	0.57	·	1.8*	·	0.9	·	-8.2	-29
SMILES	M1 antag	S1P1 ag pot	M1 ag	S1P3 ag	TNAP act mid DEA	D1 allo mod	M1 ag confirm	M4 ag counter
CCOc1ccc(-c2nnn(CC(=O)Nc3cc(OC)ccc3OC)n2)cc1OCC	-0.44	-13	-0.24	0	1	1.4	·	·
OC(COc1ccc(Cl)c2ccccc12)CN1CCN(c2ccccn2)CC1 (stereo not given)	-0.2	·	-0.22	·	0.8	-0.83	·	·
COc1ccc(/C(O)=C2/C(=O)C(=O)N(CCN(C)C)C2c2ccc(C)cc2)cc1Cl (stereo not given)	0.58	-1	-0.44	-1	1	0.0025	·	·
CCN1CCN(c2cc(C)c3cc(NC(=O)c4ccc(Br)o4)ccc3n2)CC1	-4.4*	·	3*	·	0.9	-2.5*	-4	-52
COc1cc(C(c2nnnn2C(C)(C)C)N2CCN(c3nc4ccccc4s3)CC2)ccc1O (stereo not given)	-0.1	-12	-0.0058	0	1	0.12	·	·
COC(=O)c1ccc2c(c1)SC1=C(CCCC1=O)N2	0.63	-35	11*	0	0.9	-0.91	55	?
CCCCc1n[nH]c2c1/C(=N/O)CC(c1ccccc1)C2 (stereo not given)	0.5	·	-0.47	·	0.9	-0.46	·	·
O=C(c1cc2ccccc2oc1=O)N(Cc1ccc2c(c1)OCO2)Cc1ccco1	-1.9	-2	5*	-1	0.9	·	-13	?
Cc1ccc(S(=O)(=O)N2CCN(C(=O)CN3CCN(C)CC3)C2)cc1	0.013	-8	0.53	0	0.9	-0.23	·	·
CCOCCCNC(=O)CC1Oc2ccc(C)cc2NC1=O (stereo not given)	-0.24	-6	0.21	0	0.8	-0.011	·	·
COc1ccc(C2C(C(N)=O)=C(C)Nc3nc(-c4ccccc4Cl)nn32)c(OC)c1 (stereo not given)	0.29	-18	0.72	-1	0.9	0.11	·	·
O=C(CN1CCN(C2CCCCC2)CC1)NCCC1=CCCCC1	-0.37	12	13*	0	0.9	0.35	94*	-46
Cc1ccccc1S(=O)(=O)Cc1ccc(C(=O)NCCCOC(C)C)o1	-0.58	-8	-0.84	0	0.9	-1.5	·	·
CCOC(=O)c1ccc(NC(=O)CSc2nnc(Cn3c(=O)sc4ccccc43)n2C)cc1	0.19	3	2.3*	0	1	·	3.5	-7
O=C(NCc1ccco1)c1sc(=S)n2c1[nH]c(=O)c1ccccc12	-2	·	12*	·	0.9	-0.95	53	35
CCC1CCCCN1S(=O)(=O)c1ccc(S(=O)(=O)N(Cc2cccs2)C2CC2)cc1 (stereo not given)	-1.9*	26	9.7*	0	0.8	0.032	-31*	-72*
O=c1cc(O)nc2n1CCCS2	0.11	0	0.66	0	1	-0.25	·	·
